PMC4019989 (Clinical cancer research : an official journal of the …, 2009)
Like-named read-outs stand apart in the source and are kept apart here.

How the values were obtained:
[1] = test system: patients with relapsed or refractory hematologic malignancies; assay: Phase 1 dose escalation: adverse events, DLT, MTD; type: in vivo
[2] = test system: relapsed or refractory hematologic malignancies; assay: Antitumor activity; type: in vivo, human
Method in brief: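 Relapsed/refractory MM, NHL, Hodgkin's or Waldenström's patients got the test compound as an i.v. push over 1–2 min on days 1–5, then 9 d rest (14-d cycles). Doses were 1.2–20 mg/m2, escalated in cohorts of three, continued until unacceptable toxicity or progression. Response used EBMT criteria (MM) and International Working Group criteria (NHL, Hodgkin's). For Waldenström's: complete = total resolution, partial = >50% resolution with no new disease.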

[3] = test system: chymotrypsin-like activity of the proteasome; conditions: rats; i.v. for 5 consecutive days; multiple tissues; well tolerated; cited from earlier work
[4] = test system: chymotrypsin-like activity of the proteasome; conditions: monkeys; i.v. for 5 consecutive days; multiple tissues; well tolerated; cited from earlier work
[5] = test system: primary acute myeloid leukemia blasts; conditions: tested at nanomolar levels (0.1-100 nmol/L); cited from earlier work
[6] = preclinical studies; cited from earlier work
[7] = test system: bortezomib-resistant MM cell lines; conditions: bortezomib-resistant MM cell lines and patient samples; cited from earlier work

CC(C)C[C@H](NC(=O)[C@H](CCc1ccccc1)NC(=O)CN1CCOCC1)C(=O)N[C@@H](Cc1ccccc1)C(=O)N[C@@H](CC(C)C)C(=O)[C@@]1(C)CO1 [carfilzomib]
Adverse event Fatigue, All Grades ([1]; human, in vivo): 14 (48) n (%) | Adverse event Fatigue, Grade 1 ([1]; human, in vivo): 10 (35) n (%) | Adverse event Fatigue, Grade 2 ([1]; human, in vivo): 3 (10) n (%) | Adverse event Fatigue, Grade 3 ([1]; human, in vivo): 1 (3) n (%) | Adverse event Fatigue, Grade 4 ([1]; human, in vivo): 0 (0) n (%) | Adverse event Headache, All Grades ([1]; human, in vivo): 7 (24) n (%) | Adverse event Headache, Grade 1 ([1]; human, in vivo): 7 (24) n (%) | Adverse event Headache, Grade 2 ([1]; human, in vivo): 0 (0) n (%) | Adverse event Headache, Grade 3 ([1]; human, in vivo): 0 (0) n (%) | Adverse event Headache, Grade 4 ([1]; human, in vivo): 0 (0) n (%) | Adverse event Hypoesthesia, All Grades ([1]; human, in vivo): 8 (28) n (%) | Adverse event Hypoesthesia, Grade 1 ([1]; human, in vivo): 5 (17) n (%) | Adverse event Hypoesthesia, Grade 2 ([1]; human, in vivo): 3 (10) n (%) | Adverse event Hypoesthesia, Grade 3 ([1]; human, in vivo): 0 (0) n (%) | Adverse event Hypoesthesia, Grade 4 ([1]; human, in vivo): 0 (0) n (%) | Adverse event Nausea, All Grades ([1]; human, in vivo): 14 (48) n (%) | Adverse event Nausea, Grade 1 ([1]; human, in vivo): 11 (38) n (%) | Adverse event Nausea, Grade 2 ([1]; human, in vivo): 3 (10) n (%) | Adverse event Nausea, Grade 3 ([1]; human, in vivo): 0 (0) n (%) | Adverse event Nausea, Grade 4 ([1]; human, in vivo): 0 (0) n (%) | Adverse event Paresthesia, All Grades ([1]; human, in vivo): 6 (21) n (%) | Adverse event Paresthesia, Grade 1 ([1]; human, in vivo): 4 (14) n (%) | Adverse event Paresthesia, Grade 2 ([1]; human, in vivo): 2 (7) n (%) | Adverse event Paresthesia, Grade 3 ([1]; human, in vivo): 0 (0) n (%) | Adverse event Paresthesia, Grade 4 ([1]; human, in vivo): 0 (0) n (%) | Adverse event Peripheral edema, All Grades ([1]; human, in vivo): 7 (24) n (%) | Adverse event Peripheral edema, Grade 1 ([1]; human, in vivo): 7 (24) n (%) | Adverse event Peripheral edema, Grade 2 ([1]; human, in vivo): 0 (0) n (%) | Adverse event Peripheral edema, Grade 3 ([1]; human, in vivo): 0 (0) n (%) | Adverse event Peripheral edema, Grade 4 ([1]; human, in vivo): 0 (0) n (%) | Adverse event Pyrexia, All Grades ([1]; human, in vivo): 8 (28) n (%) | Grade 3 and 4 adverse events: ALT increased, Grade 3 ([1]; human, in vivo): 1 (3) n (%) | Grade 3 and 4 adverse events: ALT increased, Grade 4 ([1]; human, in vivo): 0 (0) n (%) | Grade 3 and 4 adverse events: Acute bronchitis, Grade 3 ([1]; human, in vivo): 1 (3) n (%) | Grade 3 and 4 adverse events: Acute bronchitis, Grade 4 ([1]; human, in vivo): 0 (0) n (%) | Grade 3 and 4 adverse events: Acute bronchitis, Grades 3-4 ([1]; human, in vivo): 1 (3) n (%) | Grade 3 and 4 adverse events: Alkaline phosphatase increased, Grade 3 ([1]; human, in vivo): 1 (3) n (%) | Grade 3 and 4 adverse events: Alkaline phosphatase increased, Grade 4 ([1]; human, in vivo): 0 (0) n (%) | Grade 3 and 4 adverse events: Alkaline phosphatase increased, Grades 3-4 ([1]; human, in vivo): 1 (3) n (%) | Grade 3 and 4 adverse events: Anemia, Grade 3 ([1]; human, in vivo): 1 (3) n (%) | Grade 3 and 4 adverse events: Anemia, Grade 4 ([1]; human, in vivo): 0 (0) n (%) | Grade 3 and 4 adverse events: Dyspnea, Grade 3 ([1]; human, in vivo): 1 (3) n (%) | Grade 3 and 4 adverse events: Dyspnea, Grade 4 ([1]; human, in vivo): 1 (3) n (%) | Grade 3 and 4 adverse events: Fatigue, Grade 3 ([1]; human, in vivo): 1 (3) n (%) | Grade 3 and 4 adverse events: Fatigue, Grade 4 ([1]; human, in vivo): 0 (0) n (%) | Grade 3 and 4 adverse events: Fatigue, Grades 3-4 ([1]; human, in vivo): 1 (3) n (%) | Grade 3 and 4 adverse events: Febrile neutropenia, Grade 3 ([1]; human, in vivo): 1 (3) n (%) | Grade 3 and 4 adverse events: Febrile neutropenia, Grade 4 ([1]; human, in vivo): 0 (0) n (%) | Grade 3 and 4 adverse events: Febrile neutropenia, Grades 3-4 ([1]; human, in vivo): 1 (3) n (%) | Grade 3 and 4 adverse events: Gastrointestinal hemorrhage, Grade 3 ([1]; human, in vivo): 1 (3) n (%) | Grade 3 and 4 adverse events: Gastrointestinal hemorrhage, Grade 4 ([1]; human, in vivo): 0 (0) n (%) | Grade 3 and 4 adverse events: Gastrointestinal hemorrhage, Grades 3-4 ([1]; human, in vivo): 1 (3) n (%) | Grade 3 and 4 adverse events: Hemoglobin decreased, Grade 3 ([1]; human, in vivo): 1 (3) n (%) | Grade 3 and 4 adverse events: Hemoglobin decreased, Grade 4 ([1]; human, in vivo): 0 (0) n (%) | Grade 3 and 4 adverse events: Hemoglobin decreased, Grades 3-4 ([1]; human, in vivo): 1 (3) n (%) | maximum tolerated dose (MTD) ([1]; i.v. push on 5 consecutive days within 14-day cycles): 15 mg/m^2 | DLTs in the initial seven dose cohorts ([1]; in vivo): No DLTs were observed | Subjects achieving objective tumor responses ([2]; 28 of 29 patients evaluable, all responders treated at 11 mg/m^2 and higher): Four | Subjects with stable disease ([2]; across all dose cohorts and diagnoses): nine | Patients with progressive disease while on study ([2]; all cohorts): 15 patients | Average duration on therapy of subjects with stable disease ([2]; eight cycles): 116 days | IgA level by the end of the fifth cycle ([2]; person with IgA MM, 11 mg/m^2): 235 mg/dL | IgA level within two cycles (10 doses) ([2]; person with IgA MM, 11 mg/m^2, from 709 mg/dL): 297 mg/dL | reduction in serum M-protein ([2]; person with Waldenström's macroglobulinemia, after two cycles of 15 mg/m^2): 25% | Objective responses in subjects with plasma cell dyscrasias ([2]; treated at or above 11 mg/m^2, two MM, one Waldenström's macroglobulinemia): Three of six | Proteasome (chymotrypsin-like activity) inhibition [3]: > 80% | Proteasome (chymotrypsin-like activity) inhibition [4]: > 80% | autocrine- and cytokine-dependent proliferation [5]: inhibited autocrine- and cytokine-dependent proliferation | Time for serum concentrations to approach the limit of assay detection [6]: ≤ 1 h | Proliferation and apoptosis [7]: inhibited proliferation and induced apoptosis
